The values below come from ChEMBL document CHEMBL1134345, “Coumarin and chromen-4-one analogues as tautomerase inhibitors of macrophage migration inhibitory factor: discovery and X-ray crystallography” (J Med Chem, 2001).

The target in one experiment is T1, Macrophage migration inhibitory factor (Homo sapiens, UniProt P14174).
T1 sequence (P14174 whole entry): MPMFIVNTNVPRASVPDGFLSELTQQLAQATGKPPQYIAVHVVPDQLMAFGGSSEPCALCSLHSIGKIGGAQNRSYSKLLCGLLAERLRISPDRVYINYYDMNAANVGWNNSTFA
Kind of experiment: Binding activity towards the active site of macrophage migration inhibitory factor (MIF).
A word on the Kd: it is the concentration at which binding is half-saturated. The molecule `CCCCCCSC[C@H](NC(=O)CC[C@H](N)C(=O)O)C(=O)NCC(=O)O` displayed a Kd of 2500 µM. That is a millimolar value.

The next experiment has as its target T1, Macrophage migration inhibitory factor. Kind of experiment: Inhibitory activity against tautomerase macrophage migration inhibitory factor (MIF). Put shortly:
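Recombinant human MIF at 4 ug/mL final, in sodium phosphate buffer pH 6.0. Inhibitors were added in DMSO (1% v/v final). The reaction was started with freshly made D-dopachrome (D-DOPA oxidized with periodate, 1:2) at 0.25–0.5 mM. The A475 decrease was followed for 10 min. Initial rates were corrected for the uncatalyzed rate without MIF. Ki came from three-dimensional nonlinear regression.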
For orientation: Ki means the equilibrium dissociation constant of an inhibitor or competing ligand from its target. Low readings indicate a stronger hold on the target, high ones a looser hold on the target. Turning to `O=C(O)/C=C/c1ccc(O)cc1F`, affinity was put at a Ki of 2.6 µM.
The same measure, in the same setting: the result for `O=C(COC(=O)c1cc2ccccc2oc1=O)c1ccccc1` reads 1.6 µM; that for `N#Cc1cc2ccc(O)cc2oc1=O`, 2.9 µM.
In turn, `O=c1oc2cc(O)ccc2cc1-c1nc(-c2ccc3c(c2)OCO3)cs1` showed a Ki of 1.5 µM. Compared with the last molecule, the Ki is about 1.9-fold lower.
Still for that read-out and setting: next, `CN(C)c1ccc(/C=C2\C(=O)Oc3ccccc3C2=O)cc1`: 6.2 µM; `CC(=O)c1cc2ccc(O)cc2oc1=O`: 4.3 µM.
On the same count and under the same terms, next, `O=c1oc2ccccc2cc1-c1csc(-c2cc3ccc(O)cc3oc2=O)n1`: 0.28 µM.
The same measure, in the same setting: next, `CCOC(=O)CC(=O)c1cc2ccc(O)cc2oc1=O`: 5.8 µM; `O=c1oc2cc(O)ccc2cc1-c1ccccc1`: 0.47 µM.
As a reminder, the IC50 is the concentration that gives 50% inhibition. Read a low IC50 as greater potency. Take `CCCCCCSC[C@H](NC(=O)CC[C@H](N)C(=O)O)C(=O)NCC(=O)O`: inhibition was half-maximal at 3300 µM (IC50).
`Cc1nc(-c2cc3ccc(O)cc3oc2=O)cs1` came in with an inhibition constant Ki of 2.1 µM.
`Cc1csc(-c2cc3ccc(O)cc3oc2=O)n1`: the Ki is 3.1 µM.
`NC(=S)c1cc2ccc(O)cc2oc1=O`: the affinity, expressed as Ki, was 0.55 µM. This Ki is about 5.6-fold lower than that of the molecule before.
With `CCCCCCS` [HEXANETHIOL], the half-maximal inhibitory concentration (IC50) was 17.4 µM.
